Screening data: PubChem, Broad Institute
Sampled rows, rich in hits. Any-hit rate of the full collection: about 2.6%.
PvdQ acylase: P. aeruginosa PvdQ acylase inhibitors, primary screen, biochemical, fluorescence, plate reader and imaging, single point | 0.063% of 340,000 active | PvdQ acylase [Pseudomonas aeruginosa LESB58] | inhibition, % at 10 µM | purified PvdQ acylase | AID 488965, 2010; in the data active = inhibition above about 30%, passing the limit was not always enough
dFosB act: activators of delta FosB homodimer, primary screen, biochemical, fluorescence polarization, TAMRA-CDK5 oligo, single point | Protein FosB (Mus musculus), P13346 | purified delta FosB; percent of positive-control signal above neutral wells | activation, % at 25 µM | 0.99% of 340,000 active | AID 493131, 2011;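 active = mean activation above about 17%, with every replicate also reaching it, limit read from the data, passing the limit was not always enough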
Target sequence (P13346 whole entry, looked up): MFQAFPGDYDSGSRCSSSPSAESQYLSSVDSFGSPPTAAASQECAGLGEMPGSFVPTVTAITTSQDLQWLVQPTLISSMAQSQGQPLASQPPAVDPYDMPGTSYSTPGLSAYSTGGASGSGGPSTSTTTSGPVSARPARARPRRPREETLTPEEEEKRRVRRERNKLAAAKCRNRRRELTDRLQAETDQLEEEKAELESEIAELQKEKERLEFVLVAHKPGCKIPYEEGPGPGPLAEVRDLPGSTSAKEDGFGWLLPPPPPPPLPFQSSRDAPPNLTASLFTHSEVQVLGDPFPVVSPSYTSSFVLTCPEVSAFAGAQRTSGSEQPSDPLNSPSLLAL
SR-BI uptake up: activators of SR-BI mediated DiI-HDL uptake, primary screen, ldlA[mSR-BI] CHO cells, DiI fluorescence. 3 h; 100 = double the neutral-control signal. activation, % at 12.5 µM. 0.096% of 320,000 active;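 active = mean replicate activation of at least 60% and every replicate at or above 60%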
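Assay system: LDL receptor-deficient CHO ldlA cells overexpressing murine SR-BI / Medium: BSA-supplemented, HEPES-buffered Ham's F12, pH 7.4 / Probe or stimulus: DiI-labelled HDL at 10 µg/mL final / Timing: compound with DiI-HDL co-incubation, 3 h at 37 °C / Technique: bottom-read cell fluorescence after medium removal, ex 550/em 595 nm / Measure: HDL uptake via cellular fluorescence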
SR-BI DiI inh: inhibitors of SR-BI mediated HDL lipid uptake, primary screen, ldlA[mSR-BI] cells, fluorescence, single point; ldlA[mSR-BI] CHO cells, DiI-HDL uptake fluorescence, 3 h; inhibition, % at 12.5 µM; 0.96% of 320,000 active;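 active = mean replicate inhibition of at least 70% and a set share of replicates each scoring 70 or more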
Xi reactivation: activators of inactive X chromosome reactivation, primary screen, imaging, XiGFP fibroblasts, GFP high-content imaging, set 2; activation, % at 7.58 µM; 0.055% of 360,000 active; XiGFP mouse fibroblasts, % GFP-positive cells imaging, 3 d; cells co-treated with 5-aza-dC sensitizer; scaled so ellipticine positive control = 100%;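 active = mean normalized replicate activation at least 10% and every replicate at or above 10%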
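System: SV40-immortalized XiGFP fibroblast cells, line 68-5-11 / Incubation: 3-day compound exposure, then 15 min fixation at room temperature / Compound: single concentration per compound, delivered by pin transfer / Buffer or medium: DMEM plus 5-aza-dC sensitizer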
Ecoli rRNA inh: reduced GFP signal of wild-type E. coli, primary screen, bacterial rRNA inhibitor project, GFP/RFP fluorescence, OD600, single point; E. coli WT GFP vs humanized-ribosome RFP mutants, 24 h; active compounds read low; DMSO median 0, no signal -100; GFP signal change (wild-type ribosome), % (no concentration beside the values); 1.6% of 350,000 active;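 active = significant combined selectivity score with lowered wild-type GFP, culture density cut under 30%, mutant RFP and density less affected; inactive = any of these conditions unmet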
Of the large screens only hits and unclear results are named; the others gave an inactive call.

OCCCNc1cc(-c2ccnc(Nc3cccc(Cl)c3)n2)ccn1	SR-BI DiI inh 82, Ecoli rRNA inh -20
Cc1ccc(CNC(=O)c2ccc(Br)o2)cc1	Ecoli rRNA inh -18 (no result: Xi reactivation)
O=C(N/N=C/c1ccccn1)c1cc(-c2ccc(Br)cc2)nc2ccccc12	SR-BI DiI inh 76
CCOc1ccc(C(=O)Nc2cccc(-c3cc4ccccc4oc3=O)c2)cc1[N+](=O)[O-]	SR-BI DiI inh 80 (no result: Xi reactivation, Ecoli rRNA inh)
Cc1ccc(Cl)cc1N1CCN(C(c2cccnc2)c2nnnn2C2CCCCC2)CC1 (configuration not stated)	none (no result: Xi reactivation, Ecoli rRNA inh)
C#CC(=O)N(c1ccc(OC)c(OC)c1)C(C(=O)NC1CCCC1)c1cccs1 (configuration not stated)	Ecoli rRNA inh -28 (no result: Xi reactivation)
COCC(C)N=Cc1c(O)[nH]c2ccccc12 (configuration not stated)	none (no result: Xi reactivation, Ecoli rRNA inh)
COc1ccc(/C=N/NC(=O)c2ccc(NC(=O)c3ccccc3Br)cc2)cc1	dFosB act inconclusive (no result: Ecoli rRNA inh)
CC(C)C1OC2c3cccc4cccc(c34)C2N1c1ccccc1 (configuration not stated)	none (no result: Xi reactivation, Ecoli rRNA inh)
O=C(O)CC/C(=C\c1ccc(N2CCOCC2)c([N+](=O)[O-])c1)c1nc2ccccc2s1	none
c1ccc(CCc2nn3c(Cn4cnc5ccccc54)nnc3s2)cc1	Ecoli rRNA inh -24 (no result: Xi reactivation)
O=C(NCc1ccc(F)cc1)c1cc(C2CCCN(C(=O)c3ccc4c(c3)CCO4)C2)on1 (configuration not stated)	none (no result: PvdQ acylase, dFosB act, SR-BI uptake up, SR-BI DiI inh)
Cc1ccc(S(=O)(=O)N(C)C[C@@H]2OCCCC[C@H](C)Oc3ccc(NC(=O)c4ccncc4)cc3C(=O)N([C@H](C)CO)C[C@@H]2C)cc1	none (no result: PvdQ acylase, dFosB act, SR-BI uptake up, SR-BI DiI inh)
CCOc1cccc(CNc2ccc(O)cc2)c1OCc1ccccc1Cl	SR-BI DiI inh 81 (no result: Xi reactivation, Ecoli rRNA inh)
CCOC(=O)c1ccc(Nc2nc(N)c3cc(OC)c(OC)cc3n2)cc1	dFosB act 37 (no result: Xi reactivation, Ecoli rRNA inh)
O=C(COc1ccccc1)OC(C(=O)c1ccccc1)c1ccccc1 (configuration not stated)	none
C=C(C)CNC(=S)NNC(=O)c1ccncc1	none
COc1ccc(C(=O)Nc2ccc(C)cc2C(=O)c2ccccc2)cc1	Ecoli rRNA inh -18.6
N#C/C(=C\c1ccco1)C(=O)NCc1ccccc1	none (no result: Xi reactivation, Ecoli rRNA inh)
C[N+]1=C(/C=C/Nc2ccccc2Cl)C(C)(C)c2ccccc21	none (no result: Xi reactivation, Ecoli rRNA inh)
CSc1nsc(SC)c1NC(=O)N1CCCCC1	none (no result: Xi reactivation, Ecoli rRNA inh)
CCOc1ccc(S(=O)(=O)Nc2ccc(S(=O)(=O)N3CCCC3)cc2)cc1	Ecoli rRNA inh -27 (no result: Xi reactivation)
C[C@H](CO)N1C[C@H](C)[C@H](CN(C)CC2CCCCC2)Oc2ccc(NC(=O)Nc3ccc4c(c3)OCO4)cc2CC1=O	none (no result: PvdQ acylase, dFosB act, SR-BI uptake up, SR-BI DiI inh)
Cc1ncc(CO)c(/C=N/NC(=O)c2cc(Br)ccc2O)c1O	SR-BI DiI inh 116
CCOc1ccc(CNC2CCCc3ccccc32)cc1 (configuration not stated)	PvdQ acylase 38
CCN(Cc1ccccc1)S(=O)(=O)c1ccc(C(=O)N(CCCN(C)C)c2nc3cc4c(cc3s2)OCCO4)cc1	dFosB act 42
Cc1cc(C(=O)CN2C(=O)C(=O)N(C3CCCC3)C2=O)c(C)n1-c1ccc(F)cc1	none
O=C(N/N=C1\CCSc2ccc(F)cc21)c1cccnc1	none
O=S(=O)(/N=C(/c1ccc(Cl)cc1)N1CCOCC1)c1ccc(Cl)cc1	none (no result: Xi reactivation, Ecoli rRNA inh)
COc1ccc2nc(-c3ccc(Cl)cc3)cc(C(=O)O)c2c1	Ecoli rRNA inh -33.0
COc1ccc(OC)c(Nc2nc(-c3sc(NC(=O)C(C)(C)C)nc3C)cs2)c1	SR-BI DiI inh 81
O=C(C[C@H]1CC[C@@H](NC(=O)Nc2cc(F)ccc2F)[C@H](CO)O1)NCc1ccccn1	none (no result: PvdQ acylase, dFosB act, SR-BI uptake up, SR-BI DiI inh)
